Measurements from ChEMBL document CHEMBL4138315, “Synthesis and Evaluation of a Novel Bivalent Selective Antagonist for the Mu-Delta Opioid Receptor Heterodimer that Reduces Morphine Withdrawal in Mice” (J Med Chem, 2018).
pIC50, pKi: −log10 of the molar value. Calls of active or inactive are those of the source.

Experiments:
[1] = target: T1, Delta-type opioid receptor (Homo sapiens, UniProt P41143); experiment: Antagonist activity at human DOR expressed in CHO cell membranes assessed as inhibition of CYM51010-induced [35S]-GTPgammaS binding preincubated for 5 mins followed by CYM51010 and [35S]-GTPgammaS addition measured after 80 mins; format: functional; details: cho
T1 sequence (P41143 whole entry): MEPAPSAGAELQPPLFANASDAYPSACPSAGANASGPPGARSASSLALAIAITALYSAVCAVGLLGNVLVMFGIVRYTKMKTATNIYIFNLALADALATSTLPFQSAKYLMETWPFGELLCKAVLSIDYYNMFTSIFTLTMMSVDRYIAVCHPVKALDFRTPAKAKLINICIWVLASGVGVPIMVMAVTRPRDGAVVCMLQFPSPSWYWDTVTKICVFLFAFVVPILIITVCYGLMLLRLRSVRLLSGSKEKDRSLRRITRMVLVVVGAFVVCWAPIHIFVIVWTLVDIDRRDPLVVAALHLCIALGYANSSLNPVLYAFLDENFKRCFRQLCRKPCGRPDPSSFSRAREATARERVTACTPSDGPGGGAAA
Summary of the method: (§1)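 Membranes from CHO cells stably expressing human opioid receptor (N-terminal tagged) were preincubated 5 min with antagonist concentration curves, then given 1 µM CYM51010 and 0.1 nM 35S-GTPγS; 30°C, 80 min, GF/B filtration, scintillation counting. Normalized to CYM51010 alone (100%) and vehicle (0%). Fits: 1-site for MOR/DOR (IC50), 2-site for MDOR (IC50HIGH). N = 3-4, duplicate, mean ± SEM.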

[2] = tested on: Mus musculus; experiment: Reduction in morphine dependence expression in acute morphine dependence ICR mouse model assessed as reduction in GI output at 1 nmol, icv up to 20 mins; format: functional, organism-based
Summary of the method: (§2)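 Acute dependence: morphine 100 mg/kg sc, then naloxone 10 mg/kg ip 4 h later. 1 nmol icv or vehicle given 5 min before naloxone; one control arm had no naloxone. Mice observed 20 min in plexiglass cylinders; jumps counted, then urine and feces weighed.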

[3] = tested on: Mus musculus; experiment: Reduction in morphine dependence expression in chronic morphine dependence ICR mouse model assessed as inhibition of naloxone-precipitated jumping behavior at 1 nmol, icv administered 5 mins prior to naloxone injection measured up to 20 mins relative to control; format: functional; design: scale not given: the % may be the effect or the level left
Summary of the method: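 Chronic dependence: morphine sc twice daily at 10, 20 and 35 mg/kg on days 1-3, single 35 mg/kg on morning of day 4. Naloxone 30 mg/kg ip 4 h later. 1 nmol icv or vehicle 5 min before naloxone. Jumps counted over 20 min in plexiglass cylinders, then urine and feces weighed.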

[4] = target: Kappa-type opioid receptor (Homo sapiens) (UniProt P41145); experiment: Antagonist activity at human KOR expressed in CHO cell membranes assessed as inhibition of U50488-induced [35S]-GTPgammaS binding preincubated for 5 mins followed by U50488 and [35S]-GTPgammaS addition measured after 80 mins; format: functional
Sequence of Kappa-type opioid receptor (Homo sapiens) (P41145 whole entry): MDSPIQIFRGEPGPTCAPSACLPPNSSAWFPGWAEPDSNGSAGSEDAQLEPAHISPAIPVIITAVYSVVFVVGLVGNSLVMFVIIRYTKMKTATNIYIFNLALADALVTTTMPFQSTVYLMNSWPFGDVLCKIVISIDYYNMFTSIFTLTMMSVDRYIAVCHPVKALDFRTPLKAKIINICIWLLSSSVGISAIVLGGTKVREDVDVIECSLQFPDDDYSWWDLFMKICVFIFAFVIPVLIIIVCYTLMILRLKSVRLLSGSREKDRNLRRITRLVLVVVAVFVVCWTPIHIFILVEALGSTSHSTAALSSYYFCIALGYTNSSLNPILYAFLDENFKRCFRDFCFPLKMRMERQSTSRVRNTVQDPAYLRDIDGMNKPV
Summary of the method: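 KOR-CHO membranes (human receptor, N-terminal tag), antagonist concentration curve preincubated 5 min, then 1 µM U50,488 plus 0.1 nM 35S-GTPγS added. Incubated 30°C, 80 min; filtration and scintillation counting. Vehicle 0.1% DMSO in assay buffer with 0.1% BSA. Normalized to agonist alone (100%) and vehicle (0%). One-site curve fit; N = 3 independent experiments in duplicate.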

[5] = species on record: Homo sapiens; experiment: Selectivity ratio of KiH for human mu-delta opioid receptor heterodimer expressed in CHO cell membranes to Ki for human DOR expressed in CHO cell membranes; format: cell-based
[6] = species on record: Homo sapiens; experiment: Selectivity ratio of IC50H for human mu-delta opioid receptor heterodimer expressed in CHO cell membranes to IC50 for human DOR expressed in CHO cell membranes; format: cell-based
[7] = tested on: Mus musculus; experiment: Reduction in morphine dependence expression in chronic morphine dependence ICR mouse model assessed as inhibition of naloxone-precipitated GI effects of withdrawal at 1 nmol, […] administered 5 mins prior to naloxone injection measured up to 20 mins; format: functional, organism-based
[8] = species on record: Mus musculus; experiment: Antinociceptive activity in CD1 mouse assessed as reduction in SNC80-induced nociception at 10 nmol pretreated for 5 mins followed by SNC80 injection measured up to 2 hrs by tail flick assay; format: functional, organism-based
Summary of the method: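 Male CD-1 mice received 10 nmol icv (vehicle 2% DMSO/10% Tween80/88% water), 5 min before sc agonist. SNC80 was 10 mg/kg in 20% DMSO/10% Tween80/70% saline; morphine was given in saline. 52°C tail flick, 10 s cutoff, recorded over a 2 h time course; experimenter blinded.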

[9] = tested on: Mus musculus; experiment: Reduction in morphine dependence expression in acute morphine dependence ICR mouse model assessed as reduction in jumping behavior at 1 nmol, icv up to 20 mins; format: functional, organism-based; summary of the method: as §2
[10] = target: T2, Mu-type opioid receptor (Homo sapiens, UniProt P35372); experiment: Displacement of [3H]-diprenorphine from human MOR expressed in CHO cell membranes after 80 mins by scintillation counting analysis; details: cho
T2 sequence (P35372 whole entry): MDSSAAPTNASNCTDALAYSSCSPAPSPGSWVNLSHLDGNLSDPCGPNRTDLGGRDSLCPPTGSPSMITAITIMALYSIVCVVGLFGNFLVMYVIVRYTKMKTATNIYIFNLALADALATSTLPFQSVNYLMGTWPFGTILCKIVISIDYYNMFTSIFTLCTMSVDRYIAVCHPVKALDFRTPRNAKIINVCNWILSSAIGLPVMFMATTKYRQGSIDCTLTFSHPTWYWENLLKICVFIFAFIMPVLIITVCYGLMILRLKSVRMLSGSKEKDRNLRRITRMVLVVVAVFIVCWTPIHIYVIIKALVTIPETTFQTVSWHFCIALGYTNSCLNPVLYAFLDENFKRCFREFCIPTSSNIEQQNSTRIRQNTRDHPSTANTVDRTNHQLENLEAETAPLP
Summary of the method: (§3)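 Competition binding on MOR-, DOR- or MDOR-CHO membranes used a fixed 3H-diprenorphine level against competitor concentration curves; 30°C, 80 min, GF/B filtration, scintillation counting. Nonspecific binding defined with 500 nM each DMT-Tic-Ala-OH and CTAP. Ki was derived from IC50 and the 3H-diprenorphine KD in each line; MDOR data fitted with a 2-site model. N = 3-4, mean ± SEM.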

[11] = target: T1, Delta-type opioid receptor; experiment: Displacement of [3H]-diprenorphine from human DOR expressed in CHO cell membranes after 80 mins by scintillation counting analysis; details: cho; summary of the method: as §3
[12] = tested on: Mus musculus; experiment: Antinociceptive activity in CD1 mouse assessed as reduction in DAMGO-induced nociception up to10 nmol, icv pretreated for 5 mins followed by DAMGO injection measured up to 2 hrs by tail flick assay; format: functional, organism-based
[13] = target: T3, Opioid receptors; mu & delta (Homo sapiens, UniProt P41143+P35372); experiment: Antagonist activity at human MOR expressed in CHO cell membranes mixed with human DOR expressed in CHO cell membranes assessed as inhibition of CYM51010-induced [35S]-GTPgammaS binding preincubated for 5 mins followed by CYM51010 and [35S]-GTPgammaS addition measured after 80 mins; format: functional
T3 sequence (P35372 whole entry, looked up): as the sequence (P35372 whole entry) above
T3 sequence (P41143 whole entry, looked up): as the sequence (P41143 whole entry) above
Summary of the method: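 MOR-CHO and DOR-CHO membranes mixed at the molar ratio from MDOR-CHO saturation binding (Bmax 7.9 pmol/mg DOR, 1.1 pmol/mg MOR). Antagonist curve preincubated 5 min, then 1 µM CYM51010 and 0.1 nM 35S-GTPγS. Incubated 30°C, 80 min, then filtered and counted. Normalized to CYM51010 alone and vehicle. N = 3 independent experiments in duplicate.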

[14] = target: T3, Opioid receptors; mu & delta; experiment: Antagonist activity at human mu-delta opioid receptor heterodimer expressed in CHO cell membranes assessed as inhibition of CYM51010-induced [35S]-GTPgammaS binding at high site fraction preincubated for 5 mins followed by CYM51010 and [35S]-GTPgammaS addition measured after 80 mins relative to control; format: functional
Summary of the method: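 35S-GTPγS coupling in MDOR-CHO membranes: 5 min antagonist pre-incubation, then 1 µM CYM51010 plus 0.1 nM 35S-GTPγS, 30°C for 80 min, filtration and scintillation read. A 3-variable 2-site antagonist fit gave FHIGH, the fraction of the high-potency site. N = 3-4 independent experiments.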

[15] = tested on: Mus musculus; experiment: Antinociceptive activity in CD1 mouse assessed as reduction in DSLET-induced nociception up to 10 nmol, icv pretreated for 5 mins followed by DSLET injection measured up to 2 hrs by tail flick assay; format: functional, organism-based
[16] = target: T2, Mu-type opioid receptor; experiment: Antagonist activity at human MOR expressed in CHO cell membranes assessed as inhibition of CYM51010-induced [35S]-GTPgammaS binding preincubated for 5 mins followed by CYM51010 and [35S]-GTPgammaS addition measured after 80 mins; format: functional; details: cho; summary of the method: as §1
[17] = tested on: Mus musculus; experiment: Antinociceptive activity in icv dosed CD1 mouse assessed as reduction in CYM51010-induced nociception pretreated for 5 mins followed by CYM51010 injection measured up to 2 hrs by tail flick assay; format: functional
[18] = tested on: Mus musculus; experiment: Effect on tail flick response in CD1 mouse up to 10 nmol, icv measured up to 2 hrs; format: ADME, organism-based; details: in vivo, icv_or_intrathecal
Summary of the method: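 Naïve male CD-1 mice were given a dose range up to 10 nmol icv, 5 min before icv vehicle in place of agonist. Tail flick latency in 52°C water (10 s cutoff) recorded over 2 h, baseline first; experimenter blinded.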

N[C@@H](Cc1ccc(O)cc1)C(=O)N1Cc2ccccc2C[C@@H]1C(=O)NCC(=O)NCCCCC(=O)N[C@H](CCCCNC(=O)CCCCNC(=O)CNC(=O)[C@@H](Cc1cccc2ccccc12)NC(=O)[C@H](Cc1ccccc1)NC(=O)[C@@H]1CCCN1C(=O)[C@@H](N)Cc1ccc(O)cc1)C(=O)O
pIC50 [1]: 7.12 | Activity [2]: Active | Activity [3]: 85.2% | inhibition [4]: inactive | Ratio Ki [5]: 133 | Ratio IC50 [6]: 89 | Activity [7]: Active | Activity [8]: inactive | Activity [9]: inactive | pKi [10]: < 6.00 | pKi [11]: 7.08 | Activity [12]: inactive | IC50H [13]: 89 nM | IC50L [13]: > 1000 nM | Imax [14]: 39% | Activity [15]: inactive | pIC50 [16]: < 6.00 | A50 [17]: 2.04 nmol | Activity [17]: Dose-dependent effect | Activity [18]: Non-Toxic
